Source: PubChem BioAssay (several laboratories)
GRIN3A LBD mod – modulates the human NR3A ligand-binding domain; NR3A LBD differential scanning fluorimetry, Tm shift; 0% = protein alone, 100% = glycine-bound protein; Tm shift relative to glycine control, % at 25 µM; 2.5% of 340,000 active;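 active = melting temperature shift of at least 10% of the positive control shift, at one fixed dose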
ADAM10 inh – inhibitors of human ADAM10. 0.62% of 370,000 active. O14672. inhibition, % at 7 µM. AID 720582. recombinant ADAM10, EDANS/DABCYL FRET peptide cleavage, 3 h;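 active = inhibition above a per-campaign cutoff equal to the mean of compounds falling between control-based bounds plus 3 SD, cut at about 20% in these data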;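 also: 0% = DMSO wells while the 100% control is not disclosed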
Target sequence (O14672 214-748 limits assumed): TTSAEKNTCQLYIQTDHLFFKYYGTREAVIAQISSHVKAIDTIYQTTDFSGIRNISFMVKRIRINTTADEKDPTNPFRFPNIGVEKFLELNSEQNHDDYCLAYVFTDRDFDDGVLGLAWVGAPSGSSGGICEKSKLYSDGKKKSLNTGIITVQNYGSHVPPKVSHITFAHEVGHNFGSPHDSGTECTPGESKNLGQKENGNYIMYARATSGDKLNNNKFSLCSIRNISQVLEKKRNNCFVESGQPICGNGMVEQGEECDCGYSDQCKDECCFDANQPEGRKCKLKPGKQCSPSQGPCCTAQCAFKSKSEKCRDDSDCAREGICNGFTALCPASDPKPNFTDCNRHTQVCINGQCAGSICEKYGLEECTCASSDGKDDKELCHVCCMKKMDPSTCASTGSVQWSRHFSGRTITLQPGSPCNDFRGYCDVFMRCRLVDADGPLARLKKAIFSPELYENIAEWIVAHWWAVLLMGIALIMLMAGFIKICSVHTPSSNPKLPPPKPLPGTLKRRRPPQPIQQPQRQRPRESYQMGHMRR
SKN-1 inh – blocks SKN-1 activity in C. elegans. C. elegans VP596 Pgst-4::GFP/RFP ratio, acrylamide-induced, 24 h. inhibition, % at 21.8 µM. 0.49% of 360,000 active;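 active = interference check ratio from 0.5 to 1.5 plus GFP to RFP signal ratio inhibition reaching or exceeding a fixed threshold, cut at about 30% in these data, passing the limit was not always enough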
ADAM17 inh – inhibits human ADAM17; recombinant ADAM17, EDANS/DABCYL FRET peptide cleavage; AID 720648; 0.83% of 370,000 active; inhibition, % at 6.95 µM;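 active = inhibition above the mean of compounds lying between control limits plus 3 SD, set per campaign, cut at about 8.5% in these data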;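 also: 0% = DMSO-only wells as the low control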
MPTP block – inhibitors of mitochondrial permeability transition pore; inhibition, % at 10 µM; 1.4% of 360,000 active; AID 602449; isolated mouse mitochondria, Ca2+ swelling absorbance, 30 min;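 active = inhibition of 50% or more, scaled per plate between neutral and stimulator controls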;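 also: 0% = DMSO wells given calcium and 100% = 1 mM EGTA wells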
MT1-MMP act inh – blocks activation of human MT1-MMP; HT1080 RFP-PRO-GFP cells, GFP/RFP ratio fluorescence, overnight; percent of plate control window, DMSO zero; GFP/RFP ratio change, % at 20 µM; 0.061% of 360,000 active; AID 651647;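 active = GFP/RFP ratio change of at least 30% with cell ATP level not reduced by more than half and red fluorescence within 50% of control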
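Material: RFP-PRO-GFP reporter HT1080 cells. Dosing: single-point 20 µM compound, 1% DMSO. Controls: DMSO and RFP-L50D-GFP cell wells. Timing: cells overnight before dosing, compound overnight, 37 °C, 5% CO2. Measure: GFP/RFP fluorescence ratio.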
Rh123 counter – membrane potential counter-screen of mitochondrial pore inhibitors; AID 624504; shares compounds with MPTP block; inhibition, % at 10 µM; isolated mitochondria, Rhodamine 123 fluorescence; 78% of 5,000 active; in the data active = inhibition above about 22%;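 also: 0% = DMSO vehicle and 100% = positive control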
MPTP swell DR – dose response confirmation of mitochondrial permeability transition pore inhibitors | shares compounds with MPTP block | AID 651561 | 58% of 780 active | IC50, µM | isolated mitochondria swelling, absorbance; in the data active = IC50 below about 20 µM
MPTP cs DR – MPTP inhibitor counter-screen activity, dose response; shares compounds with MPTP block; isolated mitochondria counterscreen, fluorescence read-out; IC50, µM; 49% of 780 active; AID 651564; in the data active = IC50 below about 80 µM
* marks the source's active call; other numbers are inactive results; i = inactive; · = not tested or not shown. Compounds with a hit are over-represented: about 4.7% of the library has one in this group of screens.

SMILES	GRIN3A LBD mod	ADAM10 inh	SKN-1 inh	ADAM17 inh	MPTP block	MT1-MMP act inh	Rh123 counter	others
Cc1c(C(=O)Nc2nonc2-c2ccc(F)cc2)oc2ccc(F)cc12	6	3	4	-2	81*	-8	84*
COc1ccc(C(=O)Nc2cccc3nc(C)ccc23)c(OC)c1	-4	-7	9	-4	1	4	·
Fc1ccccc1C1c2cccn2CCN1C(=S)Nc1ccc(Br)cc1 (configuration not stated)	7	-5	-17	-7	101*	-6	92*
COc1ccc(C(=O)N=c2sc3c(C)ccc(OC)c3n2C)cc1OC	0	-13	-2	-10	1	2	·
O=C(N/N=C/c1cc(Cl)ccc1O)c1ccc(Br)cc1	8	-27	9	-6	92*	-33	64*
O=C(CCCNC(=O)c1ccc(Cl)cc1)Nc1nccs1	1	-12	10	-6	7	-2	·
CCC(Sc1nc(C)cc(=O)[nH]1)C(=O)Nc1sc2c(c1C#N)CCCC2 (configuration not stated)	-6	-5	0	4	58*	24	69*
CCCn1c(=S)[nH]c2cc(C(=O)N3CCc4ccccc43)ccc2c1=O	-3	5	-12	0	60*	-4	48*
Cc1c(O)ccc(/C(Cc2ccc3ccccc3n2)=N\O)c1O	-9	3	16	2	73*	-13	35*
COc1ccc(C(=O)NC(=S)Nc2ccc(S(N)(=O)=O)cc2)cc1	-4	1	-8	-2	-1	1	·
Cc1ccc(CC(=O)Nc2ncc([N+](=O)[O-])s2)cc1	-20	2	-8	1	66*	1	90*
c1ccc2cc(CSCc3nc4ccccc4[nH]3)ccc2c1	-6	-7	31	1	88*	6	88*
CN(Cc1cn(C)nc1-c1ccc(Oc2ccccc2)cc1)Cc1cnc2ccccn12	-5	4	-5	0	69*	-4	57*
CC1CCN(Cc2c(C(=O)N/N=C/c3ccc(C(C)(C)C)cc3)nnn2-c2nonc2N)CC1	10	4	-9	1	3	-2	·
COc1ccc(NC(=O)CN(C)C(=O)c2cn(-c3ccccc3)nc2-c2ccc(F)cc2)cc1	2	7	-13	7	-2	-2	·
C=CCNC(=O)c1c(N)n(-c2ccc3c(c2)OCO3)c2nc3ccccc3nc12	-4	-52	16	-17	6	-4	·
Cc1nc2c(OCc3ccc(Cl)cc3Cl)cccn2c1N(C)Cc1cccs1	·	-8	2	-6	72*	-9	87*
CC(C)(C)NC(=O)Cn1c(=O)oc2cc(S(=O)(=O)N3CCc4ccccc43)ccc21	-5	-3	14	0	0	-4	·
COc1cc(Cn2c(C(=O)O)cc3sccc32)cc(OC)c1OC	-3	-3	-12	-2	0	3	·
NC(=S)N/N=C/c1c[nH]c2ccccc12	-5	-9	-12	-9	3	2	·
COc1cc(/C=N/Nc2snc(SC)c2C#N)cc(OC)c1OC	-1	0	6	-3	73*	-7	75*
CSc1nc(Oc2cccc(C(F)(F)F)c2)cc(C(F)(F)F)n1	0	1	-17	0	55*	2	4	MPTP swell DR=11*;MPTP cs DR=>80
Cc1ccc(C2=NC(C(F)(F)F)(C(F)(F)F)c3c(n(-c4ccc(F)cc4)c(=O)[nH]c3=O)N2)cc1	-5	1	11	-2	25	-6	·
FC(F)(F)c1cccc(N2CCN(C(=S)NC3CCCC3)CC2)c1	-1	7	3	0	-3	10	·
O=C1c2ccccc2C(=O)N1/N=C/c1ccc(O)c(O)c1O	-2	·	2	·	3	-1	·
SMILES	GRIN3A LBD mod	ADAM10 inh	SKN-1 inh	ADAM17 inh	MPTP block	MT1-MMP act inh	Rh123 counter	others
O=C(N/N=C1/C(=O)c2cccc3cccc1c23)c1ccc(Cl)cc1	0	-14	6	-3	57*	3	16
CC(C)Sc1cc(N2CCOCC2)nc(-c2ccccc2)n1	1	-6	4	1	50*	-2	-9	MPTP swell DR=>100;MPTP cs DR=77*
COc1ccc(CNc2cc(C)nc3ncnn23)c(OC)c1	-9	-2	0	-3	75*	6	34*
Cc1cc(C)c(O)c(-c2cc(C(=O)NCCc3ccc(S(N)(=O)=O)cc3)[nH]n2)c1	-5	10	-8	2	2	7	·
O=C(COC(=O)c1cc(S(=O)(=O)Nc2ccccc2Cl)ccc1O)Nc1nc2ccccc2s1	24*	0	7	-3	90*	6	78*
Cc1sc2ncn(CC(=O)NCCCC(=O)N3CCN(c4ccccc4)CC3)c(=O)c2c1C	3	-15	12	0	-2	4	·
FC(F)(F)c1cc(CCN2CCNC[C@@H]2CC2CCCCC2)cc(C(F)(F)F)c1	4	-1	-10	1	-1	-3	·
CC1(c2ccccc2)CC(C)(C)N2C(=O)/C(=C3\SC(=S)NC3=O)c3cccc1c32 (configuration not stated)	-6	-4	0	-2	102*	5	63*
CCOC(=O)Cc1csc(NC(=O)Nc2cccc(Cl)c2)n1	-3	8	-9	4	73*	-1	86*
C[C@H](CO)N1C[C@H](C)[C@@H](CN(C)S(=O)(=O)c2cccs2)Oc2ccc(NC(=O)NC3CCCCC3)cc2C1=O	-9	0	21	-2	-1	-6	·
O=[N+]([O-])c1cccc(S(=O)(=O)Nc2nc3ccccc3nc2Nc2cccc(S(=O)(=O)N3CCCCC3)c2)c1	-4	-1	-2	0	60*	-30	30*
COc1ccc(N2C(=O)[C@H]3CCC=C[C@H]3[C@@H]2c2ccccc2Br)cc1	1	-5	13	-3	0	-3	·
COc1cc(C(=S)N2CCOCC2)ccc1OS(=O)(=O)c1ccc(NC(C)=O)cc1	0	-8	-1	-2	9	-1	·
S=C(NCc1cccnc1)Nc1ccc(Cl)c(Cl)c1	-5	18	-3	6	71*	12	93*
CCOC(=O)c1sc(Nc2cccc(Cl)c2)nc1C	0	-2	2	-8	17	2	·
N#C/C(=C\c1cc2ccccc2nc1N1CCCCC1)C(N)=O	0	i	15	-145	1	-10	·
Cc1cc2ccccn2c1C(=O)c1ccc(Cl)cc1	1	9	17	-2	2	-6	·
